# Measurements gathered from unrelated publications.
# Cell line: HepG2
# Read-out: cell growth or viability
SMILES,test,conditions,measurement,result
CCOC(=O)c1ccc(-n2c(N)c(C#N)c(CC#N)c(C#N)c2=O)cc1,MTT,"50 µM, 24 h",viability,35.1%
COc1ccc(NC(=O)c2c(Nc3ccccc3)sc(C#N)c2NC(=O)CNc2ccc(Cl)cc2)cc1,SRB,"10 µM, 48 h",viability,33.2%
CC(=O)Nc1cccc(-n2c(=O)n(C3CC3)c(=O)c3c(Nc4ccc(I)cc4F)n(C)c(=O)c(C)c32)c1,resazurin,"25 nM, 72 h",viability,42.6%
CCOC(=O)c1ccc(N2C(N)=C(C#N)C3(C(=O)Nc4ccccc43)C(C#N)=C2O)cc1 (stereo not shown),MTT,"3.125 µM, 24 h",viability,69.3%
COc1ccc(-c2nc3ccccc3[nH]2)cc1OC,MTT,48 h,IC50,44.1 µM
COc1ccc(NC(=O)c2c(Nc3ccccc3)sc(C#N)c2NC(=O)CNc2ccc([N+](=O)[O-])cc2)cc1,SRB,"10 nM, 48 h",viability,86.4%
Cc1ccc2nc(-c3cccnc3)[nH]c2c1,MTT,48 h,IC50,68.4 µM
COc1ccc(NC(=O)c2c(Nc3ccccc3)sc(C(=O)NN=Cc3ccc(OC)c(O)c3)c2NC(C)=O)cc1,SRB,"100 µM, 48 h",viability,22.4%
CCOC(=O)c1ccc(NC(=O)C2=C3C(=Nc4ccccc43)NC2=O)cc1,MTT,"1.56 µM, 24 h",viability,100%
O=[N+]([O-])c1ccc(-c2nc3ccccc3[nH]2)cc1,MTT,48 h,IC50,21 µM
COc1ccc(NC(=O)c2c(Nc3ccccc3)sc(C#N)c2NC(=O)CNc2ccccc2Cl)cc1,SRB,"0.1 µM, 48 h",viability,95.7%
CCOC(=O)c1ccc(-n2c(-c3ccc(C)cc3)cc(-c3ccc(O)cc3)c(C#N)c2=O)cc1,MTT,"6.25 µM, 24 h",viability,67.9%
C=CCn1c(-c2ccc([N+](=O)[O-])cc2)nc2ccccc21,MTT,,IC50,36.8 µM
